Screening data as filed in PubChem BioAssay.
The entries come from a sample that favours hits as a whole.
CHOP inh = blocks CHOP induction under ER stress | 3.8% of 220,000 active | CHO-K1 CHOP-promoter luciferase, tunicamycin-induced, 15-18 h | inhibition, % at 10 µM;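 active = compounds that reduced the stress-induced luciferase reporter signal by more than about 70% of percent inhibition, limit read from the data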
T cruzi inh = T. cruzi replication inhibition. T. cruzi beta-gal in NIH3T3, luminescence, 90 h. inhibition, % (concentration not given with the values). 1.4% of 300,000 active. AID 1885;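 active = mean inhibition across valid replicates above about 55%, limit read from the data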;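 note: signal also drops with host cell toxicity which is not excluded here; higher percent means less beta-gal luminescence so fewer parasites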
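assay system = mouse NIH/3T3 fibroblasts infected with β-gal-expressing T. cruzi Tulahuen C4 | input = 5,000 NIH/3T3 host cells per well | buffer or medium = DMEM plus 2% FBS | timing = 3 h host attachment, then at least 90 h co-culture | measured by = GalScreen luminescence, 60 min | evaluation = luminescence reflecting intracellular parasite burden, expressed as percent inhibition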
UPR CHOP act = activators of apoptotic arm of unfolded protein response (CHOP); CHO-CHOP luciferase reporter, UPR activation, luminescence; percent of tunicamycin response over DMSO baseline; activation, % at 10 µM; 0.34% of 330,000 active; AID 449763;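 active = at 10 µM dose, activation of 40% or more, normalized to positive control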
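Test system: CHO CHOP reporter cells. Input: 500 CHO-CHOP cells per well. Medium: F12 with 10% FBS. Technique: luciferase luminescence. Measure: percent activation relative to tunicamycin control. Dosing: 10 µM compound, 0.5% DMSO. Timing: 16-18 h cell attachment, then 6 h compound exposure, 37 °C.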
UPR XBP1 act = adaptive UPR (XBP1) activation; CHO-XBP1 luciferase reporter, IRE1-XBP1 UPR activation, luminescence; percent of tunicamycin response, DMSO as zero; activation, % at 20 µM; 0.33% of 330,000 active; AID 463104;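 active = versus positive control, 20 µM dose yields 30% or more activation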
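Material: CHO cell line with stable XBP1 luciferase reporter; buffer or medium: F12 medium containing 10% fetal bovine serum; compound: single point, 20 µM final compound, 1% DMSO; incubation: 6 h treatment, 37 °C; measured by: glow luminescence from Steady-Glo reagent; evaluation: activation, % of tunicamycin; control set: tunicamycin high, DMSO low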
Dynein transport = blocks dynein driven cargo transport along microtubules; 3617.4 mouse cells, GR-EGFP nuclear translocation imaging; test concentration mostly 20 µM; stimulated with dexamethasone, 1 µM; stronger effect = lower value; z-score, hits read low; 0.47% of 220,000 active;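 active = plate z-score of nuclear minus cytoplasmic receptor signal below a set negative limit, without overly bright fluorescence or cell loss, cut at about -3.5 in these data, passing the limit was not always enough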;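 note: z-score of nuclear minus cytoplasmic ring GR-EGFP intensity difference per well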
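Buffer or medium: tet-free, stripped-serum medium; reagent: dexamethasone at 1.0 µM final, 30 min; incubation: 48 h induction, 1 h compound, 30 min dex at 37 °C; measured by: formaldehyde fixation, Hoechst nuclear stain, 10x automated fluorescence imaging; read-out: nuclear-to-cytoplasmic GR-EGFP distribution per well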
L major viab = reduces viability of Leishmania major promastigotes; resazurin fluorescence viability; inhibition, % at 10 µM; 9% of 200,000 active; AID 1063; in the data active = inhibition above about 50%;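 note: promastigotes grown with compound for 44 hours at 28 °C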
Numbers stand for hits; - = inactive; ? = inconclusive; . = no result shown.

SMILES	CHOP inh	T cruzi inh	UPR CHOP act	UPR XBP1 act	Dynein transport	L major viab
COC1CCCN(C(=O)c2cccc(OC3CCN(S(C)(=O)=O)CC3)c2)C1 (stereo not drawn)	.	-	-	-	.	.
Cn1c(CC(=O)Nc2ccccc2C(F)(F)F)c(Sc2ccccc2)c2ccccc21	76	-	-	-	-	-
CS(=O)(=O)c1cccc(C(=O)OCC(=O)Nc2ccc3c(c2)OCO3)c1	.	.	-	-	.	.
O=C(NCc1cccnc1)C(=O)NCC(c1ccco1)N1CCN(c2ccc(F)cc2)CC1 (stereo not drawn)	-	-	-	-	-	-
CCCCN(CC)CCCNC(=S)Nc1ccc2nc(N3CCN(CC)CC3)cc(C)c2c1	-	-	-	-	-	96
CCOC(=O)C(C)(C)N(Cc1ccccc1C)S(=O)(=O)c1ccc(Cl)c([N+](=O)[O-])c1	-	-	-	-	-	100
COc1cccc2sc(Nc3nc(-c4ccncc4)cs3)nc12	-	76.3	-	-	-	-
O=C(NCc1cccc(C(F)(F)F)c1)C1CCCN(c2ncccn2)C1 (stereo not drawn)	-	-	-	-	-	-
COc1ccc2cc3cc(C(=O)NCCN4CCc5ccccc5C4)sc3nc2c1	-	-	-	-	-	50.0
COc1ccccc1NC(=S)N(CCc1nc2cc(C)c(C)cc2[nH]1)Cc1cccnc1	-	-	-	-	-	57
Cc1cc(-c2nnc(SCC(=O)Nc3cccc(F)c3)n2N)n[nH]1	.	-	-	-	.	.
COc1cccc(NC(=O)CN(c2ccc([N+](=O)[O-])cc2)S(=O)(=O)c2ccccc2)c1	-	-	-	-	-	97.6
CCN(CC)CCNc1ncnc2c1sc1nc(N3CCOCC3)c3c(c12)CC(C)(C)SC3	-	-	-	-	-	100
COc1cc(/C=C2/C(=O)NN(c3ccc(C)c(Cl)c3)C2=O)cc([N+](=O)[O-])c1O	.	-	-	-	.	.
COc1ccccc1/C=N/Nc1cc(C)nc(N2CCOCC2)n1	-	-	-	-	-	.
Cc1ccc(S(=O)(=O)N/N=C2/CC(c3ccccc3)Oc3ccccc32)cc1[N+](=O)[O-] (stereo not drawn)	-	-	-	-	-	-
CN1/C(=C\C=N\NC(=O)c2ccc(O)cc2)C(C)(C)c2ccccc21	-	-	-	-	-	86
CC(C)NC(=O)C1(S(=O)(=O)c2ccccc2)CC=CC1	.	-	-	-	.	.
CN1\C(=C/C=C/C=C/C=[N+](C)C)C(C)(C)c2ccccc21	-	-	.	.	-	98
COCCn1cnnc1SCC(=O)Nc1ccc(Br)cc1F	-	-	-	-	-	-
COc1ccc(/C=N/Nc2nc(Nc3ccccc3)nc(N3CCCCC3)n2)cc1OC	-	-	-	-	-	98
Cc1c(Cl)cccc1NC(=O)[C@@H](NC(=O)c1ccccc1Cl)C(C)C	-	-	-	-	-	73
CC(C)CN1CCN(Cc2cccn2-c2ccc(Cl)cn2)CC1CCO (stereo not drawn)	-	-	-	-	-	-
COc1ccc(CN(C(=O)/C=C/C(=O)c2ccc(OC)cc2O)C(C(=O)NC2CCCCC2)c2ccncc2)cc1 (stereo not drawn)	-	-	-	-	-	78
C/C(=N\NC(=O)c1cccnc1)c1cc2ccccc2o1	-	-	-	-	-	-
SMILES	CHOP inh	T cruzi inh	UPR CHOP act	UPR XBP1 act	Dynein transport	L major viab
CC(C)Sc1nc2c(c(=O)[nH]c(=O)n2C)n1Cc1ccc(Cl)cc1	-	-	-	-	-	-
CCCCC(=O)NNC(=O)N1c2ccccc2Sc2ccccc21	.	-	-	-	.	.
CC(C)C(=O)NC(=S)Nc1ccccc1N1CCN(C(=O)c2ccc(Cl)cc2)CC1	-	63.5	-	-	-	-
O=C1NC(c2ccccc2)=C(c2nc3ccccc3s2)C(c2ccc(O)cc2)N1 (stereo not drawn)	-	-	-	-	-	81
CC[C@@H]1C=C(C)C[C@H](C)C[C@H](OC)[C@H]2O[C@@](O)(C(=O)C(=O)N3CCCC[C@H]3C(=O)O[C@H](/C(C)=C/[C@@H]3CC[C@@H](O)[C@H](OC)C3)[C@H](C)[C@@H](O)CC1=O)[C@H](C)C[C@@H]2OC	-	.	.	.	-	90.0
Cc1ccc(NC(=O)N(C2CCCCC2)C(C)c2cccnc2)cc1C (stereo not drawn)	-	-	-	-	-	83
NC(=S)NNc1cccc2cccnc12	-	?	-	-	-	-
